Assay results taken from ChEMBL document CHEMBL3864137, “Design, Synthesis, and Pharmacological Evaluation of 2-(2,5-Dimethyl-5,6,7,8-tetrahydroquinolin-8-yl)-N-aryl Propanamides as Novel Smoothened (Smo) Antagonists” (J Med Chem, 2016).
pIC50: −log10 of the molar value.

What was measured:
Protein smoothened = Protein smoothened (Mus musculus, UniProt P56726); assay: Inhibition of Smo-mediated Hh signalling pathway in mouse Shh Light2 cells by Gli-luciferase reporter gene assay; format: cell-based
How it was run: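 Light II cells (NIH-3T3 stably carrying a Gli-responsive firefly luciferase reporter plus a Renilla luciferase vector), seeded in 96-well plates and treated. Firefly/Renilla activity in the lysates read by dual luciferase assay on a luminometer. IC50 is the mean ± SD of three separate experiments.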

[1] = Cytotoxicity against human KB cells; format: toxicity, cell-based
[2] = biological target: Voltage-gated inwardly rectifying potassium channel KCNH2 (Homo sapiens, UniProt Q12809); assay: Inhibition of human ERG
[3] = Cytotoxicity against mouse L1210 cells by MTT assay; format: functional, cell-based

Protein smoothened, sequence (P56726 whole entry): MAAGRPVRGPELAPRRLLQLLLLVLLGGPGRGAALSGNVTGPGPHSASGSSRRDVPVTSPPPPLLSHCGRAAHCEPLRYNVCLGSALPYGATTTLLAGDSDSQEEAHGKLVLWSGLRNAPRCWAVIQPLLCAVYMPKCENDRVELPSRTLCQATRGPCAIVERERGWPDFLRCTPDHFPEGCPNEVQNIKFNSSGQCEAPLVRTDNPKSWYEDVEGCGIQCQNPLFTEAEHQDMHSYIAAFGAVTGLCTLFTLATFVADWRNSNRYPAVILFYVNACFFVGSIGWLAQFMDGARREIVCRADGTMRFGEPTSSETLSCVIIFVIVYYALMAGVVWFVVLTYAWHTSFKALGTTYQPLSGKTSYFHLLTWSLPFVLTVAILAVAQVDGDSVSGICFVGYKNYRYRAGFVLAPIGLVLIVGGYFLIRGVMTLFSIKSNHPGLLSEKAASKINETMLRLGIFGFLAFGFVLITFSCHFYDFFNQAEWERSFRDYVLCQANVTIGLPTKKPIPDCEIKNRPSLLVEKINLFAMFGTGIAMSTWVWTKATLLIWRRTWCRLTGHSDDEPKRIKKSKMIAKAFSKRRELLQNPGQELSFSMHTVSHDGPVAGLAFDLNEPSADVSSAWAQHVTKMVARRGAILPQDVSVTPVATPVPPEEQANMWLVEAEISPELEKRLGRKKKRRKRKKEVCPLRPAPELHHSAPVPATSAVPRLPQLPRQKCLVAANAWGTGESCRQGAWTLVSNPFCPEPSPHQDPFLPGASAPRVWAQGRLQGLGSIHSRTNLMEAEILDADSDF
Voltage-gated inwardly rectifying potassium channel KCNH2, sequence (Q12809 whole entry): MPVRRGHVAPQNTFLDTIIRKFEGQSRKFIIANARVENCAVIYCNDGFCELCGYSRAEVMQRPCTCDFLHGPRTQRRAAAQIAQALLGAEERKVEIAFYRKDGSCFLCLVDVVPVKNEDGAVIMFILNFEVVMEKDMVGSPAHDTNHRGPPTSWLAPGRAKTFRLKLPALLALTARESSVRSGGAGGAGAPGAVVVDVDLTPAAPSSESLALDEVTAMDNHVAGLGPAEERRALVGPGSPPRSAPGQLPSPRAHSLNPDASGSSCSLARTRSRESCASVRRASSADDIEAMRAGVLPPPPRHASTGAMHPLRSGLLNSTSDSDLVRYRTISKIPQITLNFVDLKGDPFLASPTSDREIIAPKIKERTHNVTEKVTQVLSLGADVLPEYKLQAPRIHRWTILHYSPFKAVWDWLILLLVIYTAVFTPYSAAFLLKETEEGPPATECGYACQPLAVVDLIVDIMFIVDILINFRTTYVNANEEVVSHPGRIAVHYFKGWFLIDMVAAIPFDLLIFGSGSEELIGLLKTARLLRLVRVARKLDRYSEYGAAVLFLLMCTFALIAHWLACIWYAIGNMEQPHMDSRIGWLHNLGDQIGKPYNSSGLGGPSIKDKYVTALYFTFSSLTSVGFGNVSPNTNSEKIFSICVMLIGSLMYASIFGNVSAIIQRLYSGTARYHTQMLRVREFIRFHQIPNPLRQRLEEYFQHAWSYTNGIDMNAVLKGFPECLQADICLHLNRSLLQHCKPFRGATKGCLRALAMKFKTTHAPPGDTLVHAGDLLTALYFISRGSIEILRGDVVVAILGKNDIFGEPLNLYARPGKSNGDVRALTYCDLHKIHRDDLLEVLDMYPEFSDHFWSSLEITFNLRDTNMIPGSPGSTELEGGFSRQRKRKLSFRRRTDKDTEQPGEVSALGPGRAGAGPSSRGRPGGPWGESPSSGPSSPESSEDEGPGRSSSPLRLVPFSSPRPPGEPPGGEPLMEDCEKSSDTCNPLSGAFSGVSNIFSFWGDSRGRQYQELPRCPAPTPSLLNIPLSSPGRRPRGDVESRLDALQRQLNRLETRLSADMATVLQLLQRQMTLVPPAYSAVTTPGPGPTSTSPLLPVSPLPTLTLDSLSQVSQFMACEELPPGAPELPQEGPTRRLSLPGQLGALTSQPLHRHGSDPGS

SMILES | pIC50 (Protein smoothened) | further results
Cc1ccc2c(n1)[C@H]([C@@H](C)C(=O)Nc1ccc(Cl)c(-c3nnc(-c4ccnn4C)o3)c1)CC[C@H]2C | 6.23 | 
Cc1ccc2c(n1)[C@H]([C@@H](C)C(=O)Nc1ccc(Cl)c(-c3nc4ccc(OC(F)(F)F)cc4n3C)c1)CC[C@H]2C | 7.28 | 
Cc1ccc2c(n1)[C@H]([C@@H](C)C(=O)Nc1ccc(Cl)c(-c3nnc(-c4ccnn4C)s3)c1)CC[C@H]2C | 6.58 | 
Cc1ccc2c(n1)[C@H]([C@@H](C)C(=O)Nc1cccc(-c3ccc(OC(F)(F)F)cc3)c1C)CC[C@H]2C | 6.00 | 
Cc1ccc2c(n1)[C@H]([C@@H](C)C(=O)Nc1ccc(Cl)c(-c3nc4cc(OC(F)(F)F)ccc4n3C)c1)CC[C@H]2C | 7.07 | 
Cc1ccc2c(n1)[C@H]([C@@H](C)C(=O)Nc1ccc(Cl)c(-c3nc4ccccc4[nH]3)c1)CC[C@H]2C | 7.34 | 
C[C@@H]1CC[C@@H]([C@@H](C)C(=O)Nc2ccc(Cl)c(-c3ccccn3)c2)[C@H]2CC(=O)C=C[C@H]21 | < 6.00 | 
C[C@H]1[C@@H](CC(=O)Nc2ccc(Cl)c(-c3ccccn3)c2)O[C@@H]2O[C@@]3(C)CC[C@H]4[C@H](C)CC[C@@H]1[C@@]24O3 | 6.74 | 
C[C@@H]1CC[C@@H]([C@@H](C)C(=O)Nc2ccc(Cl)c(-c3ccccn3)c2)[C@H]2CC(O)CC[C@H]21 (stereo not given in full) | < 6.00 | 
C[C@@H]1CC[C@@H]([C@@H](C)C(=O)Nc2ccc(Cl)c(-c3ccccn3)c2)c2nc(CN3CCOCC3)ccc21 | 6.81 | pIC50 [1]: < 4.70; pIC50 [2]: 5.48
C[C@H]1[C@@H](O[C@@H](C#N)c2ccc(Br)cc2)O[C@@H]2O[C@@]3(C)CC[C@H]4[C@H](C)CC[C@@H]1[C@@]24OO3 |  | pIC50 [3]: 8.00
C[C@@H]1CC[C@@H]([C@@H](C)C(=O)Nc2ccc(Cl)c(-c3ccccn3)c2)[C@H]2Cc3c(cnn3-c3ccccc3)C[C@H]21 | 6.49 | 
C[C@H]1[C@@H](CC(=O)Nc2ccc(Cl)c(-c3ccccn3)c2)O[C@@H]2O[C@@]3(C)CC[C@H]4[C@H](C)CC[C@@H]1[C@@]24OO3 | 6.62 | pIC50 [1]: 5.18; pIC50 [2]: < 4.82
C[C@@H]1CC[C@@H]([C@@H](C)C(=O)Nc2ccc(Cl)c(-c3ccccn3)c2)[C@H]2Cc3c(c4ccccc4n3C)C[C@H]21 | 6.32 | 
Cc1nc2c(s1)C[C@@H]1[C@H](C2)[C@H]([C@@H](C)C(=O)Nc2ccc(Cl)c(-c3ccccn3)c2)CC[C@H]1C | < 6.00 | 
C[C@@H]1CC[C@@H]([C@@H](C)C(=O)Nc2ccc(Cl)c(-c3ccccn3)c2)C2=CC(=O)CC[C@H]21 | < 6.00 | 
